ChEMBL document CHEMBL1134792, “Antimitotic antitumor agents: synthesis, structure-activity relationships, and biological characterization of N-aryl-N'-(2-chloroethyl)ureas as new selective alkylating agents” (J Med Chem, 2001)
Calls of active or inactive are those of the source. No cut-off for these calls is given here.

Legend:
[1] = system: LoVo; test: Dose to inhibit cell growth determined against LoVo cell line of human adenocarcinoma; format: functional, cell-based
Method in brief: (§1)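 Alamar Blue growth assay. (1–5) × 10^3 cells per well preincubated 24 h, then exposed to increasing drug concentrations for 72 h at 37 °C. Medium replaced with PBS containing 20% Alamar Blue, fluorescence read at 485/590 nm. IC50 is the dose inhibiting growth by 50%.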

[2] = system: CHO; test: Dose required to inhibit cell growth was determined against CHO cell line; format: functional, cell-based; conditions: Cricetulus griseus; method in brief: as §1
[3] = system: L1210; test: Dose required to inhibit cell growth was determined against L1210 cell line of murine lymphocytotic leukemia; format: functional, cell-based; conditions: Mus musculus; method in brief: as §1
[4] = system: HT-29; test: Dose required to inhibit cell growth was determined against HT-29 cell line of human adenocarcinoma; format: functional, cell-based; method in brief: as §1
[5] = system: P388; test: Dose required to inhibit cell growth was determined against P388D1 cell line of murine lymphocytotic leukemia; format: functional, cell-based; conditions: Mus musculus; method in brief: as §1
[6] = system: MDA-MB-231; test: Dose required to inhibit cell growth was determined against MDA-MB-231 cell line of human non-hormone dependent breast carcinoma; format: functional, cell-based; method in brief: as §1
[7] = system: MDA-MB-231; test: (§2) DNA damages caused in MDA-MB-231 cells after 2 hr exposure to a concentration of 400 uM; format: functional, Homo sapiens
Method in brief: (§3)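 Growing MDA-MB-231 cells held 2 h at 37 °C in medium with or without 400 μM compound. Cells washed in cold PBS and lysed in Tris/SDS/EDTA/deferoxamine/proteinase K buffer. DNA isolated by salting out, then 3'-end labeled by T4 DNA polymerase nucleotide exchange. Incorporated radioactivity measured by dot filtration, expressed as dCps exchanged/ng DNA. Means ± SD, ≥3 determinations.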

[8] = system: MDA-MB-231; test: Beta tubulin alkylation activity in MDA-MB-231 cells; format: functional, Homo sapiens; set-up: concentration or dose not given beside the values
Method in brief: (§4)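 MDA-MB-231 cells (~5 × 10^6), exponentially growing, exposed to 30 μM compound for 24 h at 37 °C. Lysed in Laemmli buffer, run on 10% SDS-PAGE, immunoblotted with anti-β-tubulin (TUB 2.1, 1:500) and peroxidase anti-mouse secondary, ECL detection. Normal and alkylated band densities integrated to give % alkylated β-tubulin. Representative of three experiments.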

[9] = system: K562; test: Dose required to inhibit cell growth was determined against K562 cell line of chronic myelogenous leukemia; format: functional, cell-based; conditions: Homo sapiens; method in brief: as §1
[10] = Glutathione activity was measured after incubation with a conc. of 500 uM
Method in brief: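 Cell-free thiol assay. GSH 500 µM with 1 mM EDTA and 500 µM drug (from 2% ethanol solution) in 0.1 M phosphate buffer pH 7.4, 60 min at room temperature. DTNB (0.133 mM) was then added and A412 read. Reported as % of no-drug control, in triplicate.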

[11] = system: MDA-MB-231; test: DNA damages caused in MDA-MB-231 cells after 2 hr compound exposure to 400 uM concentration; format: functional, Homo sapiens; method in brief: as §3
[12] = Alkylating activity by using 4-(4-nitrobenzyl)-pyridine (NBP) colorimetric assay
Method in brief: (§5)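 NBP colorimetric assay. Drug at 400 nmol/mL in ethanol was mixed with 10% NBP in ethanol and 50 mM sodium acetate pH 4.3, then heated at 80 °C for 60, 90, 120 or 150 min. Samples were chilled and basified with KOH/ethanol, and A570 was read against a drug-free blank. The alkylation rate (A570/min) is the slope of a linear regression of absorbance vs time. Mean ± SD of ≥3 independent experiments.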

[13] = molecular target: T1, Glutathione reductase, mitochondrial (Homo sapiens) (UniProt P00390); test: Glutathione reductase activity was measured after incubation with a conc. of 500 uM; format: functional
T1 sequence (whole entry): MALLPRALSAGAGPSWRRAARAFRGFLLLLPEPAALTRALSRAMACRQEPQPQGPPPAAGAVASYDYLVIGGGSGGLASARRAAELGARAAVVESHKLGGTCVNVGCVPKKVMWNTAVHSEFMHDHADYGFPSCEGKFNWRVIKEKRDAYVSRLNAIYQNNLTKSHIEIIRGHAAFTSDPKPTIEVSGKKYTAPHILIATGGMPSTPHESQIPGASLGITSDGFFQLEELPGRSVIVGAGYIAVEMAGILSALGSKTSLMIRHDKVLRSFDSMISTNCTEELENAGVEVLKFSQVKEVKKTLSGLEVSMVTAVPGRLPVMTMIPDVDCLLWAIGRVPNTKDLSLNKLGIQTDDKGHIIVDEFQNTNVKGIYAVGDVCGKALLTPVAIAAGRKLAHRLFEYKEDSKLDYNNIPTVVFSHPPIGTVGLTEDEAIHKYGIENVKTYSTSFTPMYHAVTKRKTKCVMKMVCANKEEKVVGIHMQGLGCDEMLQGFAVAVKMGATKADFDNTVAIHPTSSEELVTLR
Method in brief: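 Purified glutathione reductase (0.016 U/mL) with 100 µM NADPH, 1 mM EDTA, 1 mg/mL BSA and 500 µM drug (from 2% ethanol solution) in 0.1 M phosphate pH 7.4, preincubated 60 min at 30 °C. GSSG was then added for 60 min at 30 °C. Activity is the […] over 3 min, as % of no-drug control, in triplicate.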

[14] = system: LoVo; test: Dose required to inhibit cell growth was determined against LoVo cell line a human colon adenocarcinoma; NA= Not active represents IC50 >400 uM; format: functional, cell-based
Method in brief: (§6)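 Alamar Blue growth-inhibition assay. Cells ((1–5) × 10³ per well) were preincubated for 24 h, then exposed to increasing drug concentrations for 72 h at 37 °C. Alamar Blue (20%) was added and fluorescence read at ex 485 / em 590 nm. IC50 is the dose inhibiting growth by 50%. Means of ≥3 independent determinations.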

[15] = system: P388; test: Dose required to inhibit cell growth was determined against P388D1 cell line of murine lymphocytotic leukemia; NA= Not active represents IC50 >400 uM; format: functional, cell-based; conditions: Mus musculus; method in brief: as §6
[16] = system: CHO; test: Dose required to inhibit cell growth was determined against CHO cell line; Not active represents IC50 >400 uM; format: functional, cell-based; conditions: Cricetulus griseus; method in brief: as §6
[17] = system: MDA-MB-231; test: Dose required to inhibit cell growth was determined against MDA-MB-231 cell line of human non-hormone dependent breast carcinoma; Not active represents IC50 >400 uM; format: functional, cell-based; method in brief: as §6
[18] = system: HT-29; test: Dose required to inhibit cell growth was determined against HT-29 cell line of human adenocarcinoma; Not active represents IC50 >400 uM; format: functional, cell-based; method in brief: as §6
[19] = Alkylating activity using 4-(4-nitrobenzyl)-pyridine(NBP) colorimetric assay
[20] = system: MDA-MB-231; test: Beta tubulin alkylation activity in MDA-MB-231 cells; not determined; format: functional, Homo sapiens; method in brief: as §4
[21] = system: MDA-MB-231; test: as §2; format: functional; method in brief: as §3
[22] = Alkylating activity by using 4-(4-nitrobenzyl)-pyridine(NBP) colorimetric assay; method in brief: as §5
[23] = system: MDA-MB-231; test: Dose required to inhibit cell growth was determined against MDA-MB-231 cell line of human non-hormone dependent breast carcinoma; NA= Not active represents IC50 >400 uM; format: functional, cell-based; method in brief: as §6
[24] = system: LoVo; test: Dose required to inhibit cell growth was determined against LoVo cell line of human adenocarcinoma; NA= Not active represents IC50 >400 uM; format: functional, cell-based; method in brief: as §6
[25] = system: HT-29; test: Dose required to inhibit cell growth was determined against HT-29 cell line of human adenocarcinoma; NA= Not active represents IC50 >400 uM; format: functional, cell-based; method in brief: as §6
[26] = system: K562; test: Dose required to inhibit cell growth was determined against K562 cell line of chronic myelogenous leukemia; Not active represents IC50 >400 uM; format: functional, cell-based; conditions: Homo sapiens; method in brief: as §6
[27] = system: CHO; test: Dose required to inhibit cell growth was determined against CHO cell line; NA= Not active represents IC50 >400 uM; format: functional, cell-based; conditions: Cricetulus griseus; method in brief: as §6

Compound	IC50 [1] [µM]	IC50 [2] [µM]	IC50 [3] [µM]	IC50 [4] [µM]	IC50 [5] [µM]	IC50 [6] [µM]	Activity [8] [%]	IC50 [9] [µM]	NA [16]	NA [17]	other results
O=C(NCCCl)Nc1ccc2ccccc2c1	6.2	7.2	3	5.5	5.3	6.1	47	3			DNA damage [7]: 1.89 10e7 exchanged dCps (ng of DNA)
O=C(NCCCl)Nc1ccc(I)cc1	5.4	4.8	3.8	3.9	5.4	5.7	44	2.1			Activity [10]: 100%; DNA damage [11]: 2.66 10e7 exchanged dCps (ng of DNA); Activity [12]: 3.1 A570 min-1; Activity [13]: 98%
O=C(O)CCCc1ccc(N(CCCl)CCCl)cc1 [CHLORAMBUCIL]	9	30	3	> 100	7	80		11			Activity [12]: 39 A570 min-1; DNA damage [7]: 12.7 10e7 exchanged dCps (ng of DNA)
O=C(NCCCl)Nc1ccccc1			57	> 100		140	0	> 100			NA [14]: inactive; NA [15]: inactive
CCC(C)c1ccc(NC(=O)NC)cc1 (configuration not stated)			62					142	inactive	inactive	NA [18]: inactive
CCNC(=O)Nc1ccc(C(C)(C)C)cc1				83				84	inactive	inactive	Activity [19]: 0.07; Activity [20]: 0
O=C(NCCCl)Nc1ccc2c(c1)CCC2	5.1	10	5	10	7.3	10	43	5.5			DNA damage [21]: 2.37 10e7 exchanged dCps (ng of DNA); Activity [22]: 3.5 A570 min-1
O=C(NCCCl)Nc1cccc2c1CCCC2		56	55					76			NA [23]: inactive; NA [24]: inactive; NA [25]: inactive; NA [15]: inactive
CNC(=O)Nc1ccc(C(C)C)cc1			135					198	inactive	inactive	NA [18]: inactive
CNC(=O)Nc1ccc(C(C)(C)C)cc1			80	196					inactive	inactive	NA [26]: inactive
CCNC(=O)Nc1ccc(C(C)C)cc1			35					142	inactive	inactive	NA [18]: inactive
Cc1cc(C)nc(NC(=O)NCCCl)c1			144			50		113			NA [24]: inactive; NA [27]: inactive; NA [15]: inactive
O=NN(CCCl)C(=O)NCCCl [CARMUSTINE]		8.2	4.5	17	5.9	7.4		9			Activity [10]: 50%; DNA damage [7]: 19.9 10e7 exchanged dCps (ng of DNA); Activity [13]: 20%
CC(C)(C)c1ccc(NC(=O)NCCCl)cc1	4.1	6.3	3	9.1	5.2	6.2	44	3.5			Activity [10]: 100%; Activity [22]: 3.1 A570 min-1; DNA damage [11]: 2.22 10e7 exchanged dCps (ng of DNA); Activity [13]: 100%
